Compound activity: PubChem BioAssay, several laboratories
Sampled rows, rich in hits. Any-hit rate of the full collection: about 4.1%.
KCNK9 block = blocks the human KCNK9 two-pore domain potassium channel | HEK293 KCNK9, FluxOR thallium flux fluorescence; active compounds read low | B-score at 10 µM | actives 1.2% (n = 310,000) | Q9NPC2 | AID 488922;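 active = ratio B-score over 3 SD below the library mean, with starting fluorescence within 5 SD of its mean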;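 also: negative B-score means less thallium flux so channel inhibition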
Target sequence (Q9NPC2 whole entry, looked up, the tested form may be a part): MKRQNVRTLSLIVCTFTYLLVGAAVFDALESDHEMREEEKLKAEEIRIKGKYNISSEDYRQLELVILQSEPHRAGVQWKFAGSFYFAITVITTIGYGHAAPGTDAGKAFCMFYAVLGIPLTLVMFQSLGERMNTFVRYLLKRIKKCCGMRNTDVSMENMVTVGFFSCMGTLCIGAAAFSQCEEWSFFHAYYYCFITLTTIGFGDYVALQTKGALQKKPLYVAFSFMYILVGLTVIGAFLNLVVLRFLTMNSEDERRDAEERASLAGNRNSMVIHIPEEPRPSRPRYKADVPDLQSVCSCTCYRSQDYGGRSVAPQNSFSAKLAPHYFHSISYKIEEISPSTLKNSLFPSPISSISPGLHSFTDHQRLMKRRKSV
KCC2 mod = modulators of human KCC2 chloride dependent transport. Q9H2X9. KCC2 cells, thallium flux FluoZin-2 fluorescence. AID 1456. actives 2.2% (n = 190,000). B-score of Tl+ flux slope (higher = more flux/activation; lower = inhibition) at 10 µM;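 active = thallium flux slope and its plate-corrected score both differing from the plate sample mean at a set confidence after two filtering rounds, in either direction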;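 also: slope of fluorescence scaled to starting intensity during 10 to 20 s after thallium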
KCNK3 inh = human KCNK3 channel inhibition, primary screen; CHO-KCNK3 thallium flux, FluxOR fluorescence; active compounds read low; actives 0.84% (n = 340,000); B-score at 10 µM; O14649;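 active = B-score under library mean minus 4 SD, starting fluorescence ratio at most library mean plus 5 SD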;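 also: more negative B-score means stronger inhibition of thallium flux through KCNK3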
KCNQ1 pot = potentiates or activates the human KCNQ1 potassium channel | AID 2648 | B-score at 10 µM | P51787 | actives 0.35% (n = 310,000) | CHO-K1 KCNQ1, thallium flux FluxOR fluorescence; active compounds read high;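 active = fluorescence ratio B-score, a plate-corrected score, at least three library SD, with initial intensity B-score within 5 SD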
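assay system = CHO-K1 cells stably expressing KCNQ1 | medium = assay buffer, equal DMSO in all wells | timing = 37 °C overnight plating, 90-min dark dye load, 20-min compound pretreatment | measured by = kinetic FluxOR thallium fluorescence, 10-s 1-Hz baseline, 110-s post-stimulus read | measure = fluorescence change relative to baseline, converted to B score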
hERG rescue = shields human hERG channel from block by proarrhythmic agents; Q12809; CHO-hERG, FluxOR thallium flux, dofetilide IC70 present; activation (rescue from dofetilide block), less the hit threshold, % at 10 µM; actives 0.51% (n = 310,000); AID 1511;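 active = activation above the mean of controls blocked by dofetilide plus 5 SD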;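 also: thallium influx through hERG after potassium depolarization seen as dye fluorescence rise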
KCNQ1 inh = blocks the human KCNQ1 potassium channel | CHO-K1 KCNQ1, FluxOR thallium flux fluorescence; active compounds read high | B-score at 10 µM | actives 1.3% (n = 310,000);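 active = compounds whose thallium flux B-score, printed positive for inhibition, exceeds three library SD while starting fluorescence stays within three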;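 also: channel opened by potassium depolarization with thallium stimulus after 20 min compound exposure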
KCNK9 block conf = human KCNK9 inhibitor confirmation | shares compounds with KCNK9 block | HEK293 KCNK9 cells, FluxOR thallium flux fluorescence | inhibition, % at 10 µM | actives 43% (n = 4,900);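 active = thallium signal inhibited by more than 5 SD of the compound-free buffer control wells, on both duplicate plates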;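 also: 0% = assay buffer control wells without compound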
Kir2-1 spec = tests whether KCNK9 modulators also affect mouse Kir2.1. shares compounds with KCNK9 block. actives 4% (n = 4,900). inhibition, % at 10 µM. Kir2.1 cells, FluxOR thallium flux fluorescence;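 active = thallium signal drop more than 5 SD beyond the mean of the no-compound control wells, seen in both duplicate plates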;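 also: signal is fluorescence rise after thallium addition divided by baseline fluorescence; plate controls were assay buffer only for no effect and full block by chlorpromazine control for full effect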
KCNK9 uninduced = non-induced cell nonspecific activity of KCNK9 modulators. shares compounds with KCNK9 block. non-induced KCNK9-HEK293, FluxOR thallium flux. inhibition, % at 10 µM. actives 40% (n = 4,900);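 active = thallium signal drop beyond 5 SD of the untreated control mean, on both duplicate plates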;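 also: plate controls were buffer only IC0 wells for no effect and SID17386958 at its maximal inhibitory level for full effect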
Numbers without * were called inactive; i = inactive; nt = not tested or not shown.

SMILES | KCNK9 block | KCC2 mod | KCNK3 inh | KCNQ1 pot | hERG rescue | KCNQ1 inh | KCNK9 block conf | Kir2-1 spec | KCNK9 uninduced
CCCC(=NCCc1c(C)[nH]c2ccccc12)C1=C(O)CC(c2ccccc2)CC1=O (stereo not drawn) | i | -0.13 | i | i | -8 | i | i | i | i
CC(O)(c1ccccc1)c1ccc2ccccc2n1 (stereo not drawn) | nt | nt | i | nt | nt | nt | nt | nt | nt
O=C1CC(=C(c2ccccc2)c2ccccc2)C(=O)N1CCCCN1CCN(c2cccc(Cl)c2)CC1 | i | 0.19 | i | i | -19 | i | nt | nt | nt
COC(=O)c1ccc(SCC(=O)NCc2ccccc2)c([N+](=O)[O-])c1 | i | nt | i | i | -5 | i | nt | nt | nt
CCCC1CCC(=C(C#N)C(N)=O)CC1 (stereo not drawn) | -8.8* | 0.99 | i | i | -7 | i | i | i | i
CCc1nc2c(s1)CCc1onc(-c3ccc(Cl)cc3)c1-2 | -13* | nt | i | i | -10 | i | 70%* | i | 38%*
COc1ccc(-c2csc(NC(=O)c3cc(C)oc3C)n2)cc1OC | i | nt | i | i | -12 | i | nt | nt | nt
COc1ccc(-c2c(C#N)c(SCc3c(C)noc3C)nc3c2C(=O)CC(C)(C)C3)cc1 | i | nt | i | i | -6 | i | nt | nt | nt
O=C(CCSc1ccc(Cl)c(Cl)c1)NC12CC3CC(CC(C3)C1)C2 | i | -0.39 | i | i | -7 | i | i | i | i
CN(C)CCN(Cc1ccccc1)c1ccnc(N(C)C)c1C#N | i | 0.31 | i | i | -11 | i | nt | nt | nt
O=C(CSc1nnc(Cc2ccccc2)o1)Nc1cccc(F)c1 | i | nt | i | i | -6 | i | nt | nt | nt
Cc1nn(C)cc1/C=C1\SC(=S)NC1=O | i | 0.21 | i | i | -7 | i | nt | nt | nt
CC(=O)Oc1ccc(C(=O)Nc2cc(C)on2)cc1 | i | nt | i | i | 3 | i | nt | nt | nt
O=C(COC(=O)CCC(=O)c1ccc(F)cc1)Nc1cccc(S(=O)(=O)N2CCCC2)c1 | i | -1.8 | i | i | -12 | i | i | i | i
CC1CCCCN1C(=O)CSc1nc(C2CC2)nc2c1cnn2-c1ccccc1 (stereo not drawn) | -11* | nt | i | i | -10 | i | 56%* | i | i
Nn1c(SCC(=O)Nc2ccccc2Oc2ccccc2)nnc1C1CC1 | nt | nt | i | nt | nt | nt | nt | nt | nt
O=C(CCN1C(=O)C2C3CCC(C3)C2C1=O)Nc1cccc(Cl)c1 (stereo not drawn) | i | nt | i | i | -6 | i | nt | nt | nt
Cc1cc(N2CCOCC2)nc(N2CCOCC2)n1 | i | -0.45 | i | i | -4 | i | nt | nt | nt
CCn1c(=S)[nH]c2ccccc21 | i | -0.88 | i | i | -4 | i | nt | nt | nt
CN(C)c1nccc(N(Cc2ccccc2)Cc2ccccc2)c1C#N | i | -0.32 | i | i | -6 | i | i | i | 24%*
Cc1ccccc1OCC(O)CN1CCN(CCN2C(=O)c3cccc4cccc(c34)C2=O)CC1 (stereo not drawn) | i | 0.039 | i | i | -10 | i | i | i | i
COc1c(C)cc(Br)cc1C(=O)NC(=S)NCc1ccco1 | i | nt | i | i | -8 | i | nt | nt | nt
CC(C)(C)OC(=O)C[C@@H]1C/C=C\C[C@H](CC(=O)N[C@H](CO)Cc2ccccc2)C(=O)N2CCC[C@H]2COC1=O | nt | nt | i | nt | nt | nt | nt | nt | nt
COCCCNC(=O)C[C@H]1C[C@H](C(=O)N2CCOCC2)[C@@]2(C)c3[nH]c4cc(CCC(=O)N(C)C)ccc4c3CCN2C1=O | nt | nt | i | nt | nt | nt | nt | nt | nt
CCCN(C(=O)c1c(-c2ccccc2)noc1C)c1c(N)n(Cc2ccccc2)c(=O)[nH]c1=O | nt | nt | i | nt | nt | nt | nt | nt | nt
SMILES | KCNK9 block | KCC2 mod | KCNK3 inh | KCNQ1 pot | hERG rescue | KCNQ1 inh | KCNK9 block conf | Kir2-1 spec | KCNK9 uninduced
Cc1ccc(C(C)C)c(OC(=O)/C=C/c2ccccc2)c1 | i | -0.026 | i | i | -19 | i | i | i | i
N#C/C(=C\c1c(Cl)cccc1Cl)c1nc2ccccc2[nH]1 | -8.8* | -0.84 | i | i | -13 | i | 46%* | i | i
Cc1ccc(C2CC2C(=O)NNC(=S)Nc2ccc(Cl)cc2)cc1 (stereo not drawn) | i | -0.57 | i | i | -16 | 10* | i | i | i
O=C(CC12CC3CC(CC(C3)C1)C2)NC(=S)NCc1ccco1 | i | 0.49 | i | i | -26 | 6* | i | i | i
O=C(Nc1ccccc1)Nc1ccc(-n2ccc(C(F)(F)F)n2)cc1 | -9* | 0.12 | i | i | -19 | 6* | 48%* | i | i
COc1ccc(-c2ccc(OC)c([C@H]3[C@H]4C=CC[C@@H](C)[C@@H]4C(=O)N3Cc3ccccc3)c2)cc1OC | i | -0.63 | i | i | -15 | i | i | i | i
CCCSCCCNC(=O)Cn1c(=O)c2cccn2c2ccccc21 | i | nt | i | i | -11 | i | nt | nt | nt
CSc1ccc(CN(C)CC(=O)NC(=O)NC(C)(C)C)cc1 | i | nt | i | i | -9 | i | i | i | i
O=C(COC(=O)/C(=C/c1cccs1)c1cccs1)NC(c1ccccc1)c1ccccc1 | -9.1* | -1.2 | i | i | -10 | i | 46%* | i | i
CCCCCn1c2c(c(=N)c3ccccc31)CCC2 | i | -0.53 | i | i | -25 | i | nt | nt | nt
CCN(CC)CCNC(=O)CSc1c2c(nc3cc(Cl)ccc13)CCCC2 | i | -0.41 | i | i | -9 | i | nt | nt | nt
COc1ccc(Cn2c(=O)[nH]c3cc(C(=O)N4CCN(Cc5ccccc5)CC4)ccc3c2=O)cc1 | i | -0.0098 | i | i | -9 | i | nt | nt | nt
COCc1ccc(C(=O)N2CCCC(Nc3ccc4c(c3)OCCO4)C2)o1 (stereo not drawn) | i | nt | i | i | -11 | i | i | i | i
CN(C)S(=O)(=O)N1CCc2ccc(NC(=O)c3ccc(C(F)(F)F)cc3)cc2C1 | i | nt | i | i | -7 | i | nt | nt | nt
COc1ccc(C(=O)NC(=S)N2CCCCC2)cc1 | i | 2.7 | i | i | -2 | i | nt | nt | nt
COc1cccc(-n2cc(CN(C)Cc3nc(Cc4cccc(F)c4)no3)cn2)c1 | i | -0.87 | i | i | -19 | i | i | i | i
Cc1ccc(C(=O)NC(=S)NNC(=O)c2cccc([N+](=O)[O-])c2)cc1 | i | nt | i | i | -5 | i | nt | nt | nt
